Structures are written as SMILES. Bounds are passed on as bounds.

This passage reports IC50, Activity and t1/2 results from ChEMBL document CHEMBL1142542, “Synthesis, mechanistic studies, and anti-proliferative activity of glutathione/glutathione S-transferase-activated nitric oxide prodrugs” (Bioorg Med Chem, 2008).

The nature of data set [1]: Antiproliferative activity against human H1395 cells after 72 hrs by MTT assay. The class given is functional, cell-based. To be noted: NCI-H1395, 72 h. In general terms: Tetrazolium dyes change colour on reduction, which living cells bring about.
A further data set deals with OVCAR-5. Nature of the data set: Antiproliferative activity against human OVCAR5 cells after 72 hrs by MTT assay. The format is functional, cell-based. To be noted: OVCAR-5, 72 h.
For data set [2], the target named is T1, Glutathione S-transferase A1 (Homo sapiens) (UniProt P08263).
T1 sequence (whole entry): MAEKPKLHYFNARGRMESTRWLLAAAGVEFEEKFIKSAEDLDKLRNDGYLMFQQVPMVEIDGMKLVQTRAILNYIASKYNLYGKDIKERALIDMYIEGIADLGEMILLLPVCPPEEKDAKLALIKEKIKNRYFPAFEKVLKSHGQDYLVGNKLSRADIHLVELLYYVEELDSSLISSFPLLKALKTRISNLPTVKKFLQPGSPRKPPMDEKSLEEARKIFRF
Nature of the data set: Specific activity of human recombinant Glutathione S-transferase A1 at 50 uM by spectrophotometric analysis in presence of glutathione relative to O2-(2,4-dinitrophenyl) 1-[(4-ethoxycarbonyl)piperazin-1-yl]diazen-1-ium-1,2-diolate. In a few lines: (§1)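 Reaction of 1 mL held 0.1 M phosphate buffer pH 7.4, 1 mM GSH, 50 μM compound and a catalytic amount of GST. GSTA1-1 and GSTM1-1 were purified recombinant enzymes; GSTP1-1 was purified in-house. Enzymes were first checked for activity with CDNB. Reaction started by adding compound, and the absorbance decrease at its maximum was followed at 37 °C. Specific activity came from the change in extinction coefficient.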

Data set [3] can be described thus: Stability assessed as nitric oxide release in 0.1 M phosphate buffer at pH 7.4 at 100 to 150 nM measured per mole in presence of glutathione by chemiluminescence analysis. The class given is physicochemical.
A further data set has as its system A549. The data set is described as follows: Antiproliferative activity against human A549 cells after 72 hrs by MTT assay. The format is functional, cell-based. The following applies: A549, 72 h. The method in brief: (§2)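 MTT (CellTiter 96) proliferation assay. Seeded at 10⁴ per well and grown 24 h, then given rising compound concentrations in PBS (from 10 mM DMSO stocks) for 72 h. Six repeats per concentration, at least two independent experiments; IC50 reported.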

Data set [4] has as its target T2, Glutathione S-transferase Mu 1 (Homo sapiens) (UniProt P09488).
T2 sequence (whole entry): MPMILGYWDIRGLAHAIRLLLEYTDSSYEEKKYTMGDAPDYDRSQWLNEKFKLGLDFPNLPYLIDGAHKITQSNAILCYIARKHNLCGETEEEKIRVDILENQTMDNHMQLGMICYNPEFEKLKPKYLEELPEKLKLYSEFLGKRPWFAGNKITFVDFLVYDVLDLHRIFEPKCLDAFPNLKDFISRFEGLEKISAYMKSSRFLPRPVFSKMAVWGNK
Nature of the data set: Specific activity of human recombinant Glutathione S-transferase Mu 1 at 50 uM by spectrophotometric analysis in presence of glutathione relative to O2-(2,4-dinitrophenyl) 1-[(4-ethoxycarbonyl)piperazin-1-yl]diazen-1-ium-1,2-diolate. The method in brief:
as §1

A short description of data set [5]: Antiproliferative activity against human 786O cells after 72 hrs by MTT assay. The class given is functional, cell-based. To be noted: 786-0, 72 h.
In a further data set the test system is U-937. The data set is described as follows: Antiproliferative activity against human U937 cells after 72 hrs by MTT assay. The class given is functional, cell-based. The following applies: U-937, 72 h. In a few lines: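 Cells seeded at 10⁴ per well and grown 24 h, then exposed 72 h to increasing drug concentrations diluted in PBS from 10 mM DMSO stocks. Growth read by MTT assay. Six repeats per concentration, at least two independent experiments; IC50 reported.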

The subject of the next data set is HT-29. The data set is described as follows: Antiproliferative activity against human HT-29 cells after 72 hrs by MTT assay. The following applies: HT-29, 72 h. The class given is functional, cell-based.
A further data set deals with HCT-15. The data set is described as follows: Antiproliferative activity against human HCT-15 cells after 72 hrs by MTT assay. The class given is functional, cell-based. The following applies: HCT-15, 72 h.
Data set [6] can be described thus: Antiproliferative activity against human H441 cells after 72 hrs by MTT assay. The class given is functional, cell-based. To be noted: NCI-H441, 72 h.
The nature of data set [7]: Antiproliferative activity against human H838 cells after 72 hrs by MTT assay. The class given is functional, cell-based. The following applies: NCI-H838, 72 h.
The subject of another data set is OVCAR-3. The data set is described as follows: Antiproliferative activity against human OVCAR-3 cells after 72 hrs by MTT assay. To be noted: OVCAR-3, 72 h. The class given is functional, cell-based.
The target of data set [8] is T1, Glutathione S-transferase A1 (Homo sapiens). Nature of the data set: Specific activity of human recombinant Glutathione S-transferase A1 at 50 uM by spectrophotometric analysis in presence of glutathione. The method in brief: as §1
Data set [9] addresses Glutathione S-transferase P (Homo sapiens) (UniProt P09211). The data set is described as follows: Specific activity of human Glutathione S-transferase P at 50 uM by spectrophotometric analysis in presence of glutathione relative to O2-(2,4-dinitrophenyl) 1-[(4-ethoxycarbonyl)piperazin-1-yl]diazen-1-ium-1,2-diolate. In a few lines: as §1
The nature of data set [10]: Antiproliferative activity against human BJ-5ta cells after 72 hrs by MTT assay. The format is cell-based. To be noted: hTERT-BJ. The method in brief: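 10⁴ cells per well, allowed 24 h growth, then exposed 72 h to increasing concentrations added in PBS from 10 mM DMSO stocks. MTT proliferation read-out. Each concentration in six repeats, at least two independent experiments; IC50.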

Data set [11] deals with T2, Glutathione S-transferase Mu 1 (Homo sapiens). The data set is described as follows: Specific activity of human recombinant Glutathione S-transferase Mu 1 at 50 uM by spectrophotometric analysis in presence of glutathione. The method in brief: as §1
The test system of a further data set is PC-3. Nature of the data set: Antiproliferative activity against human PC-3 cells after 72 hrs by MTT assay. The format is functional, cell-based. The following applies: PC-3, 72 h. The method in brief:
as §2

Data set [12] addresses Glutathione S-transferase P (Homo sapiens) (UniProt P09211). The data set is described as follows: Specific activity of human Glutathione S-transferase P at 50 uM by spectrophotometric analysis in presence of glutathione. The method in brief:
as §1

A further data set deals with HL-60. Nature of the data set: Antiproliferative activity against human HL-60 cells after 72 hrs by MTT assay. The class given is functional, cell-based. To be noted: HL-60, 72 h. The method in brief: as §2
The test system of another data set is TK-10. Nature of the data set: Antiproliferative activity against human TK-10 cells after 72 hrs by MTT assay. The format is functional, cell-based. To be noted: TK-10, 72 h.
Data set [13] is described as follows: Antiproliferative activity against human UO-30 cells after 72 hrs by MTT assay. To be noted: UO-30, 72 h. The class given is functional, cell-based.
A short description of data set [14]: Antiproliferative activity against HREpC cells after 72 hrs by MTT assay. The class given is cell-based. The following applies: Homo sapiens. The method in brief:
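Seeded at 10⁴ per well and grown 24 h before dosing. Compounds came from 10 mM DMSO stocks and were diluted in PBS to increasing concentrations. Exposure was 72 h, with MTT growth read-out. Six repeats per concentration, at least two independent experiments; IC50.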

The subject of another data set is Caco-2. Nature of the data set: Antiproliferative activity against human Caco-2 cells after 72 hrs by MTT assay. The format is functional, cell-based. The following applies: Caco-2, 72 h.
Data set [15] can be described thus: Antiproliferative activity against human HCT 116 cells after 72 hrs by MTT assay. The following applies: HCT-116, 72 h. The format is functional, cell-based.
A short description of data set [16]: Chemical stability assessed as half life in 0.1 M phosphate buffer at 33 uM at pH 7.4 in presence of glutathione. The class given is physicochemical. To be noted: gsh, pH 7.4, 33 µM.

Glutathione S-transferase P (Homo sapiens), sequence (P09211 2-210 limits assumed): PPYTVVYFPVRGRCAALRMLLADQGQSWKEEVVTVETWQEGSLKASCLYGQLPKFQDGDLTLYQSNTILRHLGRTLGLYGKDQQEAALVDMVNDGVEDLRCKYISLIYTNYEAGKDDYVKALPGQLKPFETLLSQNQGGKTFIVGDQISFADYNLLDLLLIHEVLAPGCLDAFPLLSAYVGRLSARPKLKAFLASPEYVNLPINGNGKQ

Consider `CCOC(=O)N1CCN(/[N+]([O-])=N/Oc2ccc([N+](=O)[O-])cc2[N+](=O)[O-])CC1`, for which the IC50 in data set [1] turned out to be 0.8 µM; in the data set with OVCAR-5 it was 1 µM; in the data set with A549, 1.5 µM; in data set [5], 0.8 µM; in the data set with U-937 it was 0.3 µM; with HT-29, 0.8 µM. For the same compound, the IC50 with HCT-15 came to 0.6 µM; in [6] it was 1 µM; in data set [7], 4.3 µM; in the data set with OVCAR-3, 0.8 µM; in data set [10] it was 10 µM; in the data set with PC-3, 1.1 µM. In addition, the IC50 in the data set on HL-60 was 0.2 µM; with TK-10, 0.5 µM; in data set [13], 0.9 µM; in [14] it was 11.3 µM; in the data set on Caco-2 it was 2.6 µM; in data set [15], 0.7 µM. The Activity in data set [2] turned out to be 1; in data set [3] it was 1.7 mol/mol; in [4], 1; in [8] it was 66.3 µmol/min/mg; in data set [9], 1; in [11], 126 µmol/min/mg. In [12], the Activity was determined as 1.36 µmol/min/mg.

Take `CCOC(=O)N1C(C)CN(/[N+]([O-])=N/Oc2ccc([N+](=O)[O-])cc2[N+](=O)[O-])CC1C` (stereo unspecified): the Activity in data set [2] was determined as 1.06; in data set [3], 1.75 mol/mol; in data set [4], 1.36; in [8], 70.3 µmol/min/mg; in data set [9], 0.86; in data set [11], 172 µmol/min/mg. The Activity in data set [12] was determined as 1.17 µmol/min/mg. For the same compound, the IC50 with A549 is greater than 10 µM; in the data set with U-937 it was 4.9 µM; with HCT-15, 8.2 µM; in [6], 8.1 µM; with OVCAR-3 it was 4.9 µM; in the data set with PC-3, greater than 10 µM. In addition, the IC50 turned out to be 4.7 µM in the data set on HL-60 and 9.5 µM in data set [15]. The t1/2 in [16] amounted to 26 min.

In the case of `CCOC(=O)N1CCN(/[N+]([O-])=N/Oc2ccc([N+](=O)[O-])cc2[N+](=O)[O-])CC1C` (stereo unspecified), the Activity in data set [2] is 0.84; in [4] it was 0.89; in data set [8], 55.5 µmol/min/mg; in data set [9], 0.85; in [11], 112 µmol/min/mg; in data set [12], 1.15 µmol/min/mg.

`CCCOC(=O)N1CCN(/[N+]([O-])=N/Oc2ccc([N+](=O)[O-])cc2[N+](=O)[O-])CC1`: the Activity in data set [2] amounted to 0.89; in data set [3] it was 2 mol/mol; in [4] it was 1; in [8], 59 µmol/min/mg; in [9], 0.88; in data set [11], 126 µmol/min/mg. In addition, the Activity in data set [12] is 1.2 µmol/min/mg. The IC50 with A549 was 2.4 µM; in the data set on U-937, 0.7 µM; in the data set on HCT-15 it was 1.3 µM; in [6], 2.4 µM; in the data set on PC-3 it was 2 µM; with HL-60, 1.4 µM. This compound showed an IC50 in [15] of 1.5 µM. Also, the t1/2 in data set [16] is 27 min.

For the compound `COC(=O)N1CCN(/[N+]([O-])=N/Oc2ccc([N+](=O)[O-])cc2[N+](=O)[O-])CC1`, the Activity was 0.68 in data set [2]; 0.81 in [4]; 45.1 µmol/min/mg in [8]; 0.72 in [9]; 102 µmol/min/mg in data set [11]; 0.98 µmol/min/mg in [12].

Take `CCOC(=O)N1CCCN(/[N+]([O-])=N/Oc2ccc([N+](=O)[O-])cc2[N+](=O)[O-])CC1`: the Activity in [2] was found to be 0.25; in [4] it was 0.3; in [8], 16.8 µmol/min/mg; in [9], 0.12; in data set [11], 38 µmol/min/mg; in [12] it was 0.16 µmol/min/mg.

As to `CCOC(=O)N1CC(C)N(/[N+]([O-])=N/Oc2ccc([N+](=O)[O-])cc2[N+](=O)[O-])CC1C` (stereo unspecified), the Activity in [2] amounted to 0.27; in data set [4] it was 0.39; in data set [8], 17.6 µmol/min/mg; in data set [9], 0.1; in [11], 49 µmol/min/mg; in data set [12], 0.14 µmol/min/mg.

As to `CCOC(=O)N1CCN(/[N+]([O-])=N/Oc2ccc([N+](=O)[O-])cc2[N+](=O)[O-])C(C)C1` (stereo unspecified), the Activity came to 0.71 in data set [2]; 0.87 in [4]; 47 µmol/min/mg in [8]; 0.65 in data set [9]; 110 µmol/min/mg in [11]; 0.88 µmol/min/mg in [12].

One may read the IC50 as the concentration that gives 50% inhibition. Lower therefore signals greater potency in that assay.
